Measurements reported in article PMC7688577 (FASEB journal : official publication of the Federation of …, 2020).

Tests used:
[1] = tested on: rhodopsin mutants (T4R, P23H, P53R, C110Y, D190N, P267L); assay type: cell-based, mouse; conditions: U2OS cells; T4R, P23H, P53R, C110Y, D190N, P267L mutants
Outline: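 U2OS stable lines expressed WT or mutant mouse rhodopsin fused to Venus. Cells were transfected with pcDNA3.1 Zeo constructs, kept 48 h in DMEM/10% FBS, then selected with 400 μg/mL Zeocin. Stable cells were treated with test compound at 10 μM and immunostained for rhodopsin.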

[2] = target: P23H rhodopsin fused with Renilla luciferase (Mus musculus, UniProt P15409, P23H); assay: Rluc reporter assay in Hek293; assay type: cell-based; conditions: for Rluc assay Hek293 (RHO^P23H-Rluc) Efficacy: DMSO = 0%, 1 mM Evans Blue = -100%; for EC50: read-out: Rluc assay Hek293 (RHO^P23H-Rluc) EC50, 24 h treatment, dose response
[3] = target: T1, P23H rhodopsin (Mus musculus, UniProt P15409, P23H); assay: Image-based; assay type: cell-based; conditions: for Image-based assay NIH3T3 (RHO^P23H/GFP) Efficacy: DMSO = 0%, secondary antibody only = -100%; for EC50: read-out: Image-based assay NIH3T3 (RHO^P23H/GFP) EC50, 24 h treatment, 8-10 doses
[4] = tested on: RHO transcripts; assay: qPCR of RHO transcripts in NIH3T3; assay type: cell-based, mouse; conditions: 10 μM; for Rho mRNA level (qPCR): NIH3T3(RHO^P23H/GFP) cells, vs DMSO control; for Rho mRNA level (qPCR) / WT and P23H rhodopsin transcripts in comparison to DMSO control: 24 h
Outline: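 NIH3T3 cells stably expressing WT or P23H rhodopsin (GFP lines) were seeded in 24-well plates at 2.5×10⁵ cells/well and cultured overnight at 37 °C, 5% CO₂. They were then exposed to test compound in culture medium for 24 h. RNA was precipitated by centrifugation at 12,000×g for 10 min at 4 °C, washed with 75% ethanol, air-dried and dissolved in nuclease-free water before qPCR.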

[5] = tested on: WT rhodopsin fused with Renilla luciferase; assay: Rluc reporter counter assay in Hek293; assay type: cell-based, mouse; conditions: DMSO = 0%, 1 mM Evans Blue = -100%; NA = no dose response effect
Outline: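 HEK293 cells stably expressing WT rhodopsin–Rluc, run as the HTS reporter assay: cells spun 300 × g 30 s, cultured overnight at 37 °C, 5% CO2; test compound in DMSO pin-transferred. ViviREN (50 μM solution in PBS) added, 1 h dim light, room temperature; luminescence read. Score = (RLU_compound − RLU_DMSO)/(RLU_DMSO − RLU_Evans Blue) ×100; 10 μM triplicates and dose-response.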

[6] = target: T1, P23H rhodopsin; assay: Non-radioactive pulse-chase assay in NIH3T3; assay type: cell-based; conditions: 10 μM; for Rate of Rho^P23H degradation (Pulse-chase): NIH3T3(RHO^P23H/GFP) cells, 24 h chase, vs DMSO control
Outline: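 Non-radioactive pulse-chase. Cells (3 × 10⁵/well, 24-well) were grown overnight, starved in Met-free DMEM for 1 h, then pulsed with 50 μM L-AHA for 4 h (50 μM Met as negative control). Chase was 24 h in DMEM with 2 mM Met ± 10 μM test compound. Lysates (200 μg) were clicked with 5 μM BTN-sDIBO for 1 h at 37 °C, immunoprecipitated with 1D4, eluted at pH 2.8, dot-blotted and probed with HRP-streptavidin. Values normalized to DMSO on the same membrane; N=3, unpaired two-tailed t-test.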

[7] = target: T1, P23H rhodopsin; assay: Rhodopsin dot blot of NIH3T3; assay type: cell-based; conditions: NIH3T3(RHO^P23H/GFP) cells, 10 μM, 24 h, vs DMSO control
Outline: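 NIH3T3(RHO^P23H/GFP) cells were seeded at 2.5 × 10⁴/well in 96-well plates, attached 4 h, then given medium with 2× test compound to reach 10 μM final for 24 h. Cells were PBS-washed and lysed in RIPA with protease inhibitors plus 6 s sonication. Of each well's lysate, 90% was dotted on nitrocellulose, air-dried and probed with 0.1 μg/mL HRP-1D4. Densitometry was normalized to DMSO.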

[8] = both NIH3T3(RHO^P23H/GFP) and NIH3T3(RHO^WT/GFP) cells

| SMILES | Rluc assay Hek293 (RHO^P23H-Rluc) Efficacy [2] [%] | EC50 [2] [nM] | Image-based assay NIH3T3 (RHO^P23H/GFP) Efficacy [3] [%] | EC50 [3] [nM] | BTN-AHA labeled P23H rhodopsin at 24 h of chase in comparison to DMSO control [6] | Rho protein level (Dot blot) [7] | Rate of Rho^P23H degradation (Pulse-chase) [6] | Immunofluorescence intensities of rhodopsin mutants [1] | Rho mRNA level (qPCR) [4] | WT and P23H rhodopsin transcripts in comparison to DMSO control [4, 8] | Rluc assay Hek293 (RHO^WT-Rluc) Efficacy [5] [%] | Increase of rhodopsin transcripts compared to DMSO control [4, 8] |
| --- | --- | --- | --- | --- | --- | --- | --- | --- | --- | --- | --- | --- |
| CC(=O)OC(CC(=O)[O-])C[N+](C)(C)C (stereo not drawn) [CL-001] | −69.4 | 1100 | −83.6 | 2100 | significantly reduced | Down | – | reduced | Down | reduced non-selectively | −44.3 | – |
| CC(=O)OC(CC(=O)O)C[N+](C)(C)C (stereo not drawn) [CL-002] | −86.1 | 2000 | −61.0 | 1600 | significantly reduced | Down | – | reduced | Down | reduced non-selectively | −62.0 | – |
| O=C(O)C1=CC=CC(O)C1O (stereo not drawn) [CL-003] | −65.3 | 890 | −46.1 | 600 | – | Down | No Change | – | Down | reduced non-selectively | −37.7 | – |
| CC(O)CN (stereo not drawn) [CL-004] | −68.6 | 1600 | −70.7 | 470 | – | Down | No Change | – | Down | reduced non-selectively | −45.5 | – |
| O=[N+]([O-])c1ccc(Cl)c([N+](=O)[O-])c1 [CL-006] | −66.2 | 1700 | −76.4 | 2200 | – | Down | No Change | – | Down | reduced non-selectively | −42.9 | – |

More lines, main results first:

| Rluc assay Hek293 (RHO^P23H-Rluc) Efficacy [2] [%] | EC50 [2] [nM] | Image-based assay NIH3T3 (RHO^P23H/GFP) Efficacy [3] [%] | EC50 [3] [nM] | BTN-AHA labeled P23H rhodopsin at 24 h of chase in comparison to DMSO control [6] | Rho protein level (Dot blot) [7] | Rate of Rho^P23H degradation (Pulse-chase) [6] | SMILES | Immunofluorescence intensities of rhodopsin mutants [1] | Rho mRNA level (qPCR) [4] | WT and P23H rhodopsin transcripts in comparison to DMSO control [4, 8] | Rluc assay Hek293 (RHO^WT-Rluc) Efficacy [5] [%] | Increase of rhodopsin transcripts compared to DMSO control [4, 8] |
| --- | --- | --- | --- | --- | --- | --- | --- | --- | --- | --- | --- | --- |
| −78.2 | 6600 | −72.7 | 1300 | significantly reduced | Down | – | NCC(=O)COP(=O)(O)O [CL-005] | reduced | – | – | −57.9 | up to 2 fold |
| −72.5 | 13000 | −72.7 | 2900 | significantly reduced | Down | – | CCn1cnc2c(N)ncnc21 [CL-007] | reduced | Down | reduced non-selectively | −51.7 | – |
| −89.5 | 930 | −70.1 | 1600 | – | Down | No Change | CCC(C)(O)C(O)C(=O)O (stereo not drawn) [CL-008] | – | Down | reduced non-selectively | −52.7 | – |
